First the molecules themselves.
B1: tRNA (parent)
chain: GUUCCGUUGGCGUAAUGGUAACGCGUCUCCCUCCUAAGGAGAAGACUGCGGGUUCGAGUCCCGUACGGAACG

Fewer inactive variants are shown than the library holds. Where only a bound is given, the exact number is not on record here.

The variants in the series derive from B1. The experiment in a line: yeast fitness relative to wild type (ratio to wild type); higher = fitter; tRNA-Arg(CCU), competitive growth, 37 C, YPD. The method, boiled down: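 Amplicons of the tRNA-Arg(CCU) gene were sequenced, 100-nucleotide paired-end, from the start population and from each end population of a pooled yeast competition. The competition, in six parallel replicates, lasted 24 hours in YPD at 37°C. Fitness relative to wild type was calculated from changes in genotype frequencies. Genotypes had to have ≥ 100 starting reads, and estimates < 0.5 were set to 0.5.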
On to C11U U35A G56C, for which the yeast fitness was no more than 0.5.
With C11U U28A C62G, the yeast fitness is no more than 0.5.
For the variant C11U U32C C33U C62U A65G, the yeast fitness is no more than 0.5.
To C11U U64G belongs 0.739; to C11U A70G, 0.978; to C11U C22A C29G C33U A57U A70U, no more than 0.5.
To C11U C24A A43G C62A belongs no more than 0.5.
Regarding C11U G18A A37G, the yeast fitness was no more than 0.5.
For the variant C11U C29U A40C C49G, the yeast fitness was found to be 0.648.
Take C11U U26A C60A: the yeast fitness was no more than 0.5.
As for C11U A40C G68A, the yeast fitness turned out to be 0.733.
As to C11U C27A, the yeast fitness stood at 0.791.
With C11U U13C U28C A42U C55A G56A the figure was no more than 0.5.
In the case of C11U U54C G56A, the yeast fitness is no more than 0.5.
Turning to C11U G12A C31U U53C A65C, the yeast fitness was no more than 0.5.
In the case of C11U G50A G56A, the yeast fitness is 0.781.
To C11U C31A C55G C60A A70G belongs 0.535; to C11U C34G G50C, 0.576; to C11U G12A C27U G52A C62U, no more than 0.5.
With C11U G25A C62G the figure was 0.569; with C11U G39A A40U, 0.673; with C11U C27G A43U, 0.52.
C11U C27G A43C: the yeast fitness stood at 0.577.
Turning to C11U G68A, the yeast fitness is 0.878.
With C11U A37U G38A the figure was no more than 0.5; with C11U G67U, 0.846; with C11U G67A, 0.816.
Consider C11U C27U C31A U35C C55G C66U A70C, for which the yeast fitness was 0.512.
With C11U G17U C27U C31A U35C C55G C66U A70C the figure was no more than 0.5.
In the case of C11U G50A A70U, the yeast fitness worked out at 0.702.
On to C11U C46G G51A, for which the yeast fitness was found to be 0.571.
Turning to C11U C30U G48C G68C, the yeast fitness is no more than 0.5.
On to C11U U13C C24A U47A, for which the yeast fitness is no more than 0.5.
With C11U G25C A36U the figure was 0.547.
With C11U U35C A36U C46U G51A the figure was no more than 0.5; with C11U C27A G48A U53A C61G, no more than 0.5.
With C11U G12A G44C C46U the figure was 0.575; with C11U U16A C22A C24G A45U U47A, no more than 0.5; with C11U A21U A69C, 0.772.
For C11U A36G A70G, the yeast fitness came out at 0.672.
C11U C22U C66U: the yeast fitness turned out to be 0.517.
C11U C27G G39C: the yeast fitness is no more than 0.5.
Take C11U G23A C33G A69C: the yeast fitness is no more than 0.5.
Take C11U U32G U53A C55U C61U: the yeast fitness was no more than 0.5.
With C11U G67A A69U the figure was 0.652; with C11U G39C C62U G63C, no more than 0.5.
With C11U A37G A57G A70C the figure was no more than 0.5; with C11U G50A, 0.81.
With C11U G18A A36U G48C the figure was no more than 0.5; with C11U C22U A70G, 0.644.
With C11U C24U C34G A70G, the yeast fitness was no more than 0.5.
In the case of C11U U53A C62A, the yeast fitness is no more than 0.5.
For the variant C11U C29U C30G, the yeast fitness was 0.549.
For the variant C11U G51C, the yeast fitness was determined as 0.718.
C11U C27A G56C C62A A65C: the yeast fitness is no more than 0.5.
To C11U G50C C61U belongs 0.581; to C11U U16C C33A U53C C66G G67U, no more than 0.5; to C11U G25A C29U G67A A70U, no more than 0.5.
To C11U U26A C34G G68C belongs no more than 0.5; to C11U C27U C31A U35C C55G C62U C66U A70C, no more than 0.5.
As to C11U U13G U19A C22G G25A A69U, the yeast fitness was no more than 0.5.
With C11U C24G C33G the figure was 0.541.
With C11U A36G C46U the figure was 0.77; with C11U C24G C27G A36U G38C C60G C66A, no more than 0.5; with C11U U13C C29U A37C C46A, no more than 0.5.
To C11U C62G G63A belongs 0.529; to C11U C27U C31A U35C G48U C55G C66U A70C, no more than 0.5; to C11U A36C, 0.641.
As to C11U A36U, the yeast fitness came out at 0.606.
With C11U U19A G41A C60G A65G the figure was no more than 0.5; with C11U U19A A37C A40C G63A, no more than 0.5.
With C11U U35C U64A the figure was no more than 0.5; with C11U C33G A65C, 0.694.
With C11U A57U A65U the figure was 0.653; with C11U U19A A42G U59A C60U, no more than 0.5; with C11U A65U G67C, no more than 0.5.
In the case of C11U A21U G68C, the yeast fitness was determined as 0.69.
With C11U G23C C31G C60G A65U, the yeast fitness was no more than 0.5.
With C11U U28C G44C A69C A70C the figure was no more than 0.5.
For the variant C11U U19A A43U A65U, the yeast fitness was 0.53.
With C11U C22G U59C the figure was 0.575; with C11U U13A U16A U54A, 0.711; with C11U C31A A37G, no more than 0.5.
For the variant C11U G17C C30A C33G C61U, the yeast fitness was 0.581.
C11U G48A G51C C61A A65C: the yeast fitness is no more than 0.5.
With C11U G18C A43C G52A the figure was no more than 0.5; with C11U C60U C62U, no more than 0.5.
With C11U C60U C62G the figure was 0.588; with C11U A21U G50C, 0.788; with C11U C22G C30U U54C, no more than 0.5.
For C11U C27G C31G G39C G56A C61A A69G, the yeast fitness was found to be 0.641.
Consider C11U C22G G52C G56C, for which the yeast fitness was no more than 0.5.
With C11U C24G C27G A65U the figure was 0.576; with C11U U19A G63C, 0.53.
With C11U G44A C62U the figure was 0.762; with C11U A21U C27A, 0.576; with C11U C62U A70G, 0.753.
With C11U C31G A45G G56U the figure was no more than 0.5.
In the case of C11U U19G A20U, the yeast fitness was determined as 0.764.
To C11U U28C A45U belongs 0.742; to C11U A42G C60A, no more than 0.5.
For C11U A57U, the yeast fitness came to 0.677.
With C11U C49U A65G, the yeast fitness was found to be 0.76.
To C11U C34U G41A belongs no more than 0.5; to C11U A42C C49G, no more than 0.5; to C11U U16C U19C C62U A70G, 0.524.
As to C11U A36U G58A G67C, the yeast fitness is no more than 0.5.
On to C11U C29U A57U C61U, for which the yeast fitness is no more than 0.5.
Regarding C11U U26G G67C, the yeast fitness was no more than 0.5.
With C11U C30A U32G C49U C55G, the yeast fitness was no more than 0.5.
With C11U A45G C49A the figure was 0.567; with C11U C66A, 0.65; with C11U C66G, 0.745.
To C11U G18A G41C belongs no more than 0.5; to C11U U26C U47A G50A A70C, no more than 0.5.
Consider C11U C55A G58C, for which the yeast fitness is no more than 0.5.
With C11U G39C C46U the figure was 0.756.
With C11U C30U A42U G51A A57U A65U A70U the figure was no more than 0.5.
With C11U C34A A36C G68C the figure was no more than 0.5.
For C11U A36U A43C A57G, the yeast fitness was 1.1.
With C11U U26C U47C the figure was 0.799; with C11U U26C U47A, 0.555; with C11U U19A, 0.992.
To C11U C33U G48A belongs 0.58.
With C11U G25A C62U A70C the figure was 0.67; with C11U C22G U47C U53G, no more than 0.5; with C11U U28C G44C, 0.557.
With C11U U26G C30A A43C U53C C66U A70C, the yeast fitness is no more than 0.5.
For the variant C11U U35C A42G, the yeast fitness was no more than 0.5.
Regarding C11U C24G C33A A40C A69C, the yeast fitness stood at 0.72.
With C11U A40C U53A A69C A70U the figure was no more than 0.5; with C11U A40G, 0.866; with C11U U54C A57G, 0.553.
Regarding C11U A36G C46U G56A, the yeast fitness was no more than 0.5.
With C11U U16A the figure was 0.819; with C11U C61G, 0.638; with C11U C61A, 0.869.
Consider C11U G17A, for which the yeast fitness was determined as 0.961.
To C11U G18A G23C C34U U59A A70C belongs no more than 0.5; to C11U U13A G48A, 0.59; to C11U A40C U53A, 0.586.
On to C11U U16A U64A, for which the yeast fitness is 0.514.
To C11U A21U C27A C34A A36U U47C belongs no more than 0.5.
In the case of C11U A21U G39C C55U, the yeast fitness is no more than 0.5.
As for C11U C29U C49A, the yeast fitness is no more than 0.5.
With C11U U13C C29U A37C U54A C62U G68A the figure was no more than 0.5; with C11U C27U U35C C61G, 0.606; with C11U G12A G18C U47C G68C, no more than 0.5.
C11U G58C: the yeast fitness amounted to 0.925.
With C11U G48C the figure was 0.882; with C11U G48U, 0.853.
With C11U C24G A70G the figure was 0.649.
Consider C11U C30U A65C, for which the yeast fitness is no more than 0.5.
As for C11U C30U C49U, the yeast fitness was 0.646.
To C11U C55G G63C G67C belongs no more than 0.5; to C11U C29U C66A, 0.553; to C11U C29U C66G, no more than 0.5.
Consider C11U U26C U47A G50A, for which the yeast fitness was no more than 0.5.
For the variant C11U C46G C49U, the yeast fitness is 0.825.
With C11U U26A A43U A65C A70G the figure was no more than 0.5; with C11U G18A C62A A70C, no more than 0.5; with C11U U26A A36U A65U, no more than 0.5.
Regarding C11U G38C G48A, the yeast fitness was determined as 0.57.
Turning to C11U U28A A69C, the yeast fitness stood at 0.58.
As to C11U A40G C61G, the yeast fitness was no more than 0.5.
On to C11U G38C, for which the yeast fitness turned out to be 0.715.
For the variant C11U A40C G51A C61U A69C, the yeast fitness is no more than 0.5.

For the origin of these results see the RNAGym collection of RNA variant scans (doi:10.1126/science.aae0568).
